Experimental data reported in ChEMBL document CHEMBL1955718, “Discovery of new orally effective analgesic and anti-inflammatory hybrid furoxanyl N-acylhydrazone derivatives” (Bioorg Med Chem, 2012).
Activity calls are given as the source filed them.

Key:
Glycine max = test: Inhibition of soybean lipoxygenase using arachidonic acid as substrate at 50 uM
Procedure, shortened: (§1)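 Soybean 15-lipoxygenase kit assay, arachidonic acid substrate, H2O2 as lipoxygenating agent in 0.1 M Tris-HCl pH 7.4. Single-point screen at 50 µM. IC50 found by varying concentration over 10–100 µM. Quercetin at 4 µM as positive control; duplicate means; Student t-test.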

HT-29 [1] = test: Inhibition of NF-kappaB activation expressed in human HT-29 cells assessed as inhibition of TNFalpha-stimulated IL8 release at 100 uM after 24 hrs by flow cytometric analysis relative to control; type: cell-based
Procedure, shortened: (§2)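 Reporter HT-29-NF-κB-hrGFP cells pretreated 2 h with compound (DMSO <0.5%) at the highest concentration with 100% survival, then stimulated with TNF-α (3 ng/mL final) for 18–24 h at 37 °C. IL-8 in clarified supernatant measured by flow cytometric bead assay (500 events). Expressed as % of TNF-α/DMSO control ± SD; thalidomide as reference.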

[2] = Solubility of the compound in soybean lipoxygenase assay buffer at pH 7.4 at >50 uM; type: physicochemical
HT-29 [3] = test: Pro-inflammatory activity in NFkappaB-GFP transfected human HT-29 cells at 25 to 400 uM after 24 hrs by propidium iodide staining-based flow cytometric analysis; type: ADME, cell-based; conditions: ht-29, 24 h
Procedure, shortened: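 Reporter HT-29-NF-κB-hrGFP cells given compound alone, without TNF-α, for 18–24 h at 37 °C after the same 2 h pre-incubation. GFP-positive live (propidium iodide-excluding) cells counted by flow cytometry; IL-8 in supernatant measured by bead-based flow cytometry.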

[4] = Cytotoxicity against mouse […] cells after 48 hrs by MTT assay; type: cell-based
Procedure, shortened: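 J774 macrophages in DMEM (4 mM L-glutamine, 10% heat-inactivated FBS) were seeded at 1 × 10^5 cells/well and grown for 48 h at 37 °C, 5% CO2. They were then exposed to compounds at 25–400 µM for 48 h. MTT (0.1 mg/mL final) was added for 3 h, formazan was dissolved in DMSO/glycine buffer pH 10.5, and absorbance was read at 560 nm to give an IC50.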

HT-29 [5] = test: Inhibition of TNFalpha-induced NF-kappaB activation expressed in human HT-29 cells coexpressing hrGFP at 100 uM after 24 hrs by propidium iodide staining-based flow cytometric analysis relative to control; type: cell-based
Procedure, shortened: (§3)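 HT-29 cells stably expressing NF-κB-driven hrGFP given compound (DMSO <0.5%) for 2 h at the maximum non-cytotoxic concentration, then TNF-α at 3 ng/mL final for 18–24 h. Cells trypsinised and stained with propidium iodide; 5000 events gated on FSC/SSC. The %GFP-positive among PI-excluding live cells is normalised to TNF-α/DMSO control, ± SD.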

[6] = Cytotoxicity against human HT-29 cells expressing NF-kappaB-hrGFP assessed as highest non-cytotoxic dose for 100% cell survival after 24 hrs by MTT assay; type: cell-based; conditions: read-out: Activity
Procedure, shortened: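 HT-29 cells stably carrying pNF-κB-hrGFP, seeded at 0.5 × 10^6/mL in DMEM with 10% FBS, grown 24 h at 37 °C, 5% CO2. Compounds added in DMSO (<0.5% v/v final) at 12.5–400 µM for 24 h. Viability by MTT reduction (2 h), formazan dissolved in DMSO/glycine buffer, read at 560 nm.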

Mus musculus [7] = test: Analgesic activity in albino mouse assessed as inhibition of acetic acid-induced abdominal constriction at 100 umol/kg, po administered 1 hr before acetic acid challenge measured after 60 mins relative to control; type: functional; conditions: Abdomen
Procedure, shortened: (§4)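 Albino mice of both sexes (18–23 g) were dosed orally as a suspension in 5% arabic gum in saline, with vehicle controls. After 1 h they received 0.6% acetic acid ip (0.1 mL/10 g). Constrictions were counted for 20 min starting 10 min after injection. Data are % inhibition vs vehicle, mean ± SEM, Student t-test.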

Rattus norvegicus [8] = test: Antiinflammatory activity in albino rat assessed as inhibition of carrageenan-induced paw edema at 100 umol/kg, po administered 1 hr before carrageenan challenge measured after 3 hrs by plethysmometric analysis relative to control; type: functional
Procedure, shortened: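 Albino rats of both sexes (150–200 g) were dosed orally as a suspension in 1% Tween 80 in saline, with vehicle controls. After 1 h, 0.1 mL 1% carrageenan or saline was injected subplantar. Paw volume was read by glass plethysmometer at 3 h. Edema = carrageenan-paw minus saline-paw volume; % inhibition vs vehicle; Student t-test.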

[9] = target: T1, Prostaglandin G/H synthase 1 (Ovis aries) (UniProt P05979); conditions: 0.1 uM
T1 sequence (whole entry): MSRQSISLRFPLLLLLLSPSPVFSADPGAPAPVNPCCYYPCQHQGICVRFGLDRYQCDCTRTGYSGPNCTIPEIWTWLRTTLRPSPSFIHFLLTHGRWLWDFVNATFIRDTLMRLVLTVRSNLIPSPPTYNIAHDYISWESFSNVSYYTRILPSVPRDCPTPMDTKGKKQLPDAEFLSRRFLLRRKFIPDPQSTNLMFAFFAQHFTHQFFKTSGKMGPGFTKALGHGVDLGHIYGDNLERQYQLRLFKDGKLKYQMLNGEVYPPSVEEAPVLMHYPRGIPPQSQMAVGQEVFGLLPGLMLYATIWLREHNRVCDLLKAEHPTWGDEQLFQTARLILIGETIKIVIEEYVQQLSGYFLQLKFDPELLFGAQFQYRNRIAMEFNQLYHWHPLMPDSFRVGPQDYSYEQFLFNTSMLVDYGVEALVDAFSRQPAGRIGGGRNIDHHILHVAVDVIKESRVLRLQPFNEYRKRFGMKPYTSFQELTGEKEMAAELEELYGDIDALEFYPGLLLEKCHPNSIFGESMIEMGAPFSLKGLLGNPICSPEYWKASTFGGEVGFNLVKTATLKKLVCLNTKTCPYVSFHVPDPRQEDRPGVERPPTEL

HT-29 [10] = test: Inhibition of TNF-alpha-induced NFkappaB activation expressed in human HT-29 cells coexpressing hrGFP at 50 uM after 24 hrs by propidium iodide staining-based flow cytometric analysis relative to control; type: cell-based; procedure, shortened: as §3
Rattus norvegicus [11] = test: Antihyperalgesic activity against carrageenan-induced thermal hyperalgesia in Wistar rat assessed as latency of withdrawal response at 100 umol/kg, po administered 1 hr before carrageenan challenge measured after 30 to 240 mins by hot plate test; type: functional, organism-based
Procedure, shortened: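 Wistar rats of both sexes (150–200 g) dosed orally at 100 µmol/kg as suspension in 5% arabic gum in saline, vehicle controls. After 1 h, 1% carrageenan (1 mg/paw) or saline injected subplantar. Left hind paw withdrawal latency on hot plate at 51 ± 0.1 °C read at 0–240 min, 20 s cut-off. Δ latency = time-0 latency minus later latency; mean ± SEM, n = 8–10; Student t-test.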

[12] = Induction of NO release in 0.1 M Tris-HCl and 0.1 mM DTPA at pH 8.3 measured for 20 mins in presence of cysteine; type: physicochemical; conditions: buffer, pH 8.3, 20 min
Procedure, shortened: (§5)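 Electrochemical NO detection with an ISO-NOP sensor. Compounds in DMSO added to 0.1 M Tris-HCl, 0.1 mM DTPA at pH 7.4 or 8.3. Cysteine (300 or 100 µM) added and NO recorded for 20 min at 25 or 37 °C; compound:Cys ratio 1:1 at 25 °C, with 3:1 and 37 °C runs also made.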

Mus musculus [13] = test: Analgesic activity in albino mouse assessed as inhibition of acetic acid-induced abdominal constriction at 100 umol/kg, po administered 1 hr before acetic acid challenge measured after 30 mins relative to control; type: functional; conditions: Abdomen; procedure, shortened: as §4
[14] = Induction of NO release in 0.1 M Tris-HCl and 0.1 mM DTPA at pH 7.4 measured for 20 mins in presence of cysteine; type: physicochemical; conditions: buffer, pH 7.4, 20 min; procedure, shortened: as §5
HT-29 [15] = test: Inhibition of NF-kappaB activation expressed in human HT-29 cells assessed as inhibition of TNFalpha-stimulated IL8 release at 50 uM after 24 hrs by flow cytometric analysis relative to control; type: cell-based; procedure, shortened: as §2
HT-29 [16] = test: Inhibition of NF-kappaB activation expressed in human HT-29 cells assessed as inhibition of TNFalpha-stimulated IL8 release at 20 uM after 24 hrs by flow cytometric analysis relative to control; type: cell-based; procedure, shortened: as §2
HT-29 [17] = test: Inhibition of TNF-alpha-induced NFkappaB activation expressed in human HT-29 cells coexpressing hrGFP at 20 uM after 24 hrs by propidium iodide staining-based flow cytometric analysis relative to control; type: cell-based; procedure, shortened: as §3
[18] = Inhibition of soybean lipoxygenase using arachidonic acid as substrate; design: species or system Glycine max; procedure, shortened: as §1
HT-29 [19] = test: Inhibition of NF-kappaB activation expressed in human HT-29 cells assessed as inhibition of TNFalpha-stimulated IL8 release at 25 uM after 24 hrs by flow cytometric analysis relative to control; type: cell-based; procedure, shortened: as §2
HT-29 [20] = test: Inhibition of TNF-alpha-induced NFkappaB activation expressed in human HT-29 cells coexpressing hrGFP at 25 uM after 24 hrs by propidium iodide staining-based flow cytometric analysis relative to control; type: cell-based; procedure, shortened: as §3

| SMILES | inhibition (Glycine max) | Activity (HT-29 [3]) | IC50 [4] | MNTC at 24 h [6] | inhibition in vivo at 100 µmol/kg (Rattus norvegicus [8]) | Activity [14] | other results |
| --- | --- | --- | --- | --- | --- | --- | --- |
| Cc1[nH]cnc1C(=O)N/N=C/c1no[n+]([O-])c1C | 27% | Non-toxic | > 400 µM | 100 µM | – | – | inhibition (HT-29 [1]): 103%; solubility [2]: Insoluble; NF-kappaB activity (% of TNF-alpha control) (HT-29 [5]): 126% |
| COc1ccc2c(c1)c(CC(=O)O)c(C)n2C(=O)c1ccc(Cl)cc1 [INDOMETHACIN] | – | – | – | – | 61% | – | inhibition in vivo at 100 µmol/kg (Mus musculus [7]): 44%; inhibition [9]: 49.7% |
| O=C(N/N=C/c1ccc2no[n+]([O-])c2c1)c1cccnc1 | 0% | Non-toxic | 31 µM | 50 µM | 0% | 0 nM/min | NF-kappaB activation (% of TNF-alpha control) (HT-29 [10]): 66%; Activity (Rattus norvegicus [11]): inactive; Activity [12]: 0.64 nM/min; inhibition in vivo at 100 µmol/kg (Mus musculus [13]): 35%; inhibition (HT-29 [15]): 29% |
| O=S(=O)(c1ccccc1)c1no[n+]([O-])c1S(=O)(=O)c1ccccc1 | – | Non-toxic | – | 20 µM | – | 3700 nM/min | inhibition (HT-29 [16]): 6%; inhibition (HT-29 [17]): 6% |
| O=C(N/N=C/c1c(-c2ccccc2)no[n+]1[O-])c1cccnc1 | 14% | Non-toxic | 195 µM | 25 µM | – | – | IC50 [18]: > 100 µM; inhibition (HT-29 [19]): 138%; inhibition (HT-29 [20]): 114% |
